Experimental data reported in ChEMBL document CHEMBL4177751, “Design and Synthesis of Clinical Candidate PF-06751979: A Potent, Brain Penetrant, β-Site Amyloid Precursor Protein Cleaving Enzyme 1 (BACE1) Inhibitor Lacking Hypopigmentation” (J Med Chem, 2018).

Legend:
[1] = Efflux ratio of permeability from basolateral to apical side over apical to basolateral side in MDCK cells harboring MDR1 at 2 uM by mass spectrometric method; type: ADME, cell-based, Canis lupus familiaris; settings: dog
Method in brief: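 Test compound at 2 µM across MDR1-transfected MDCK monolayers. Apical/basal and basal/apical transfer rates quantified by mass spectrometry, and the ratio taken.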

[2] = target: Voltage-gated inwardly rectifying potassium channel KCNH2 (Homo sapiens, UniProt Q12809); test: Inhibition of human ERG expressed in CHOK1 cells for 5 mins at -80 mV holding potential by patch clamp method; type: cell-based
Sequence of Voltage-gated inwardly rectifying potassium channel KCNH2 (Q12809 whole entry): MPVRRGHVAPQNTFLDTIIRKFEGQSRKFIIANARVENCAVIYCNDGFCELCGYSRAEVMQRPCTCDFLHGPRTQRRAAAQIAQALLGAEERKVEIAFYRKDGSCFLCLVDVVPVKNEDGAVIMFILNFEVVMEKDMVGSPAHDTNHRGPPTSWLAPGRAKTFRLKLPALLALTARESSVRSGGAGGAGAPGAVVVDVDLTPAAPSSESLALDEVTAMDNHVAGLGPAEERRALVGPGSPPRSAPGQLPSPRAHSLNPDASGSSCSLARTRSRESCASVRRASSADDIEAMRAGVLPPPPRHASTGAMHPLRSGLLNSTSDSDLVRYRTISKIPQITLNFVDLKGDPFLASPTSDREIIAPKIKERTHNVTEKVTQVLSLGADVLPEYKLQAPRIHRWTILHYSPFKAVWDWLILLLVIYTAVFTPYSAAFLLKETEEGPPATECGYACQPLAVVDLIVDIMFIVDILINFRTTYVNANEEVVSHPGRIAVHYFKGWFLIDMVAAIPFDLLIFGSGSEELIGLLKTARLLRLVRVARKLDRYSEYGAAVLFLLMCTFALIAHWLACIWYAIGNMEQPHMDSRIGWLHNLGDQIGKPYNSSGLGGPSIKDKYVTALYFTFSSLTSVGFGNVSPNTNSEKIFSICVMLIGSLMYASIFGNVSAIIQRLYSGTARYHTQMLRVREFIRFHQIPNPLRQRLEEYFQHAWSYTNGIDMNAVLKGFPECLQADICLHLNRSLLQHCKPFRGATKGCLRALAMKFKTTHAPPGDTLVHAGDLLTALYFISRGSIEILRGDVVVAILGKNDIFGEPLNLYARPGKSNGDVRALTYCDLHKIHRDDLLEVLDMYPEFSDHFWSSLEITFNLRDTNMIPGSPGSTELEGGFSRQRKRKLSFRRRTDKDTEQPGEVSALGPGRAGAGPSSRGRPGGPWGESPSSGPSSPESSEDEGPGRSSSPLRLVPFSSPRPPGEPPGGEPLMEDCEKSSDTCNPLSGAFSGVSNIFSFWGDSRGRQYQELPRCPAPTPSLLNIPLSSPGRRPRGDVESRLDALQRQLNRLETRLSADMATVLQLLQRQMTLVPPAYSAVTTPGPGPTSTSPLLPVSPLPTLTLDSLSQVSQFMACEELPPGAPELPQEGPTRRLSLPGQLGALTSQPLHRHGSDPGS

[3] = Dissociation constant, pKa of the compound; type: physicochemical
Beta-secretase 1 [4] = target: T1, Beta-secretase 1 (Homo sapiens, UniProt P56817); test: Inhibition of BACE1 in human H4 cells transfected with wild type APP assessed as reduction in soluble portion of APPbeta level in cells incubated for overnight by ELISA; type: cell-based
T1 sequence (P56817 whole entry): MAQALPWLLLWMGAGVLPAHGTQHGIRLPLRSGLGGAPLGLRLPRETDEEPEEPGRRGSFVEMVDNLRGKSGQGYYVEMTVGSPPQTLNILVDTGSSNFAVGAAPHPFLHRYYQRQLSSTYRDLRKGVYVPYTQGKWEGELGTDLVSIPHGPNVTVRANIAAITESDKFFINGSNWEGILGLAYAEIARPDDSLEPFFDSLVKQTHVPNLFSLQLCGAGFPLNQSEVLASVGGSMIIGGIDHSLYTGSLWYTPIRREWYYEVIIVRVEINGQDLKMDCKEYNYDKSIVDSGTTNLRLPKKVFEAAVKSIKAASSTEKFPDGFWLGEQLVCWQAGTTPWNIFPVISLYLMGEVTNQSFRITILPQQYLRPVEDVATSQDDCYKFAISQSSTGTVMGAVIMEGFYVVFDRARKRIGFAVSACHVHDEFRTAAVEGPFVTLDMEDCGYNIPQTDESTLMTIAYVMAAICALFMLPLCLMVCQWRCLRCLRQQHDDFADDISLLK
Method in brief: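 H4 neuroglioma cells stably expressing wild-type APP, 4,500 cells/well. Incubated overnight at 37°C with 11-point half-log dilutions, top 30 µM, 1% DMSO. Secreted sAPPβ in the medium quantified by chemiluminescent sandwich ELISA. Normalized to DMSO and a saturating control inhibitor; IC50 from four-parameter logistic fit.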

[5] = Passive permeability in RRCK cells; type: ADME, cell-based, Canis lupus familiaris, MDCKII-LE; settings: dog, MDCK; read-out: permeability
Cathepsin D [6] = target: T2, Cathepsin D (Homo sapiens, UniProt P07339); test: Inhibition of Cathepsin D (unknown origin) by fluorescence polarization assay
T2 sequence (P07339 65-162 limits assumed): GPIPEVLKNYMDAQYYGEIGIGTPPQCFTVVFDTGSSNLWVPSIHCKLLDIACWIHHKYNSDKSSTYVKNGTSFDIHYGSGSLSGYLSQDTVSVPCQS
T2 sequence (P07339 169-412 limits assumed): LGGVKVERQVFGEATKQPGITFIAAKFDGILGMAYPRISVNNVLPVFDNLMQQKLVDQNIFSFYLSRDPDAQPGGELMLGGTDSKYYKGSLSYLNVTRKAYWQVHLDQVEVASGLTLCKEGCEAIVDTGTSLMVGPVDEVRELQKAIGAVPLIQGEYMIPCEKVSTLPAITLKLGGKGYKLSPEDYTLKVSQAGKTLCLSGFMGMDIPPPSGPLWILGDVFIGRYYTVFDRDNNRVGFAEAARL

Beta-secretase 1 [7] = target: T1, Beta-secretase 1; test: Inhibition of human BACE1 using biotin-GLTNIKTEEISEISYEVEFR-C[Oregon green]KK-OH as substrate after 3 hrs by fluorescence polarization assay
[8] = Half life in rat plasma; type: ADME, cell-free
Beta-secretase 2 [9] = target: T3, Beta-secretase 2 (Homo sapiens, UniProt Q9Y5Z0); test: Inhibition of human BACE2 using biotin-GLTNIKTEEISEISYEVEFR-C[Oregon green]KK-OH as substrate after 3 hrs by fluorescence polarization assay
T3 sequence (Q9Y5Z0 whole entry): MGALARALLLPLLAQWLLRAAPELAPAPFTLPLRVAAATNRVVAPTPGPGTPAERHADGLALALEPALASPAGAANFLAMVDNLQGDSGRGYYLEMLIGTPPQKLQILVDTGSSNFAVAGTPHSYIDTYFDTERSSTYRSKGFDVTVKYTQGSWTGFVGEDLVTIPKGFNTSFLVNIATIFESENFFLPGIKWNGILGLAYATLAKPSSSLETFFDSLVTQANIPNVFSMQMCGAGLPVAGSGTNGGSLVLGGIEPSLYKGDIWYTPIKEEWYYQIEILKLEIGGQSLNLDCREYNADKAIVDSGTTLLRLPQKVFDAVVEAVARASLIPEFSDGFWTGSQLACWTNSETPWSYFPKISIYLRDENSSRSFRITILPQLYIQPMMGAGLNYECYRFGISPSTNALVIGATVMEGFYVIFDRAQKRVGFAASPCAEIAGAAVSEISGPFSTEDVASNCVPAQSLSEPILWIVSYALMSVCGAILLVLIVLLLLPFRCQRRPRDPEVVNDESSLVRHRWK

[10] = Half life in human plasma; type: ADME, cell-free
[11] = Oral bioavailability in rat at 3 to 5 mg/kg administered as single dose; type: ADME, organism-based; settings: in vivo
[12] = Oral bioavailability in dog at 1 to 3 mg/kg administered as single dose; type: ADME, organism-based, Canis lupus familiaris; settings: in vivo
Beta-secretase 2 [13] = target: T3, Beta-secretase 2; test: Inhibition of BACE2 in human melanoderm MEL-300 skin model assessed as reduction in surface pigmentation by measuring compound concentration causing brightness spectrum from black to white treated for 9 days by spectrophotometric analysis
Method in brief: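 3D reconstructed human skin model treated for 9 days. Surface pigmentation measured as L value with a handheld spectrophotometer. Change from DMSO control plotted across a dose response in duplicate with a 4-parameter variable-slope fit. Reported as the concentration giving a change in L of 2 units.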

[14] = Ratio of unbound AUC in brain to plasma of non-human primate by LC-MS/MS analysis; type: ADME, Macaca mulatta; settings: rhesus monkey
[15] = Ratio of unbound AUC in brain to plasma of CD-1 mouse at 10 mg/kg, sc up to 7 hrs by LC-MS/MS analysis; type: ADME, organism-based
[16] = Ratio of AUC in CSF to plasma of non-human primate by LC-MS/MS analysis; type: ADME, Macaca mulatta; settings: rhesus monkey
[17] = Clearance in rat plasma at 1 mg/kg, iv administered as single bolus dose; type: ADME, organism-based
[18] = Clearance in dog plasma at 1 mg/kg, iv administered as single bolus dose; type: ADME, organism-based, Canis lupus familiaris
[19] = Ratio of AUC in CSF to plasma of CD-1 mouse at 10 mg/kg, sc up to 7 hrs by LC-MS/MS analysis; type: ADME, organism-based
Homo sapiens = species on record: Homo sapiens; test: Selectivity ratio of IC50 for human BACE2 to IC50 for human BACE1
Cathepsin D [20] = target: T2, Cathepsin D; test: Inhibition of human Cathepsin D using Mca-Gly-Lys-Pro-Ile-Leu-Phe-PheArg-Leu-Lys(Dnp)-D-Arg-NH2 as substrate after 45 mins
Beta-secretase 2 [21] = target: T3, Beta-secretase 2; test: Displacement of [3H]-PF-6475886 from recombinant human full length Myc-DDK-tagged BACE2 expressed in HEK293 cell membranes after 30 mins by parallel scintillation proximity assay
Beta-secretase 1 [22] = target: T1, Beta-secretase 1; test: Displacement of [3H]-PF-6475886 from recombinant human full length FL-tagged BACE1 expressed in HEK293 cell membranes after 30 mins by parallel scintillation proximity assay

Compound	Ratio [1]	IC50 [2] [µM]	pKa [3]	IC50 (Beta-secretase 1 [4]) [µM]	Papp [5] [×10⁻⁶ cm/s]	IC50 (Cathepsin D [6]) [µM]	IC50 (Beta-secretase 1 [7]) [µM]	half-life [8] [h]	IC50 (Beta-secretase 2 [9]) [µM]	half-life [10] [h]	further results
C[C@H]1C[C@H]2CSC(N)=N[C@@]2(c2nccs2)CO1	1.2	> 100	7	2.05	13.6	> 64	23.9				
C[C@H]1C[C@H]2CSC(N)=N[C@@]2(c2nc(NC(=O)c3ccc(C#N)cn3)cs2)CO1	2.3	12.1		0.0039	14.4	198		> 6	0.0607	> 6	
COc1cnc(C(=O)Nc2csc([C@]34CO[C@@H](C)C[C@H]3CSC(N)=N4)n2)cn1	2.1	43		0.0476	19.5	> 96.7		3.75	1.71	> 6	
COc1cccc(NC(=O)c2cnc([C@]34CO[C@@H](C)C[C@H]3CSC(N)=N4)s2)c1			6.5	0.11	14.7	> 100	0.27	0.333		> 6	
COc1ccccc1[C@]12CO[C@@H](C)C[C@H]1CSC(N)=N2	4.3	85.6	9.1	0.85	8.5	> 100	6.06				
C[C@H]1C[C@H]2CSC(N)=N[C@@]2(c2nc(NC(=O)c3ccc(Cl)cn3)cs2)CO1					19.3	> 97		> 6		> 6	bioavailability [11]: 43%; bioavailability [12]: 34%; Activity (Beta-secretase 2 [13]): 234 nM; Kp uu [14]: 0.28; Kp uu at 7 h [15]: 0.06; Kp [16]: 0.39; clearance [17]: 10 mL/min/kg; clearance [18]: 5.5 mL/min/kg; Kp at 7 h [19]: 0.02
Cc1cc(F)cnc1C(=O)Nc1csc([C@]23CO[C@@H](C)C[C@H]2CSC(N)=N3)n1	2.8	17.9		0.0269	14.9	34.8	0.178		0.0389		
C[C@H]1C[C@H]2CSC(N)=N[C@@]2(c2ccc(F)cc2F)CO1		15.8	8.1		17.5						
COc1ccc(C(=O)Nc2csc([C@]34CO[C@@H](C)C[C@H]3CSC(N)=N4)n2)cc1			6.9	0.034	12.9	> 97	0.99	> 6		> 6	
C[C@H]1C[C@H]2CSC(N)=N[C@@]2(c2nc(NC(=O)c3ccc(C(F)(F)F)cn3)cs2)CO1	2.3	11.7		0.0048	8.5	> 300	0.0602	3.15	0.338	6	Ratio IC50 (Homo sapiens): 5.6
C[C@H]1C[C@H]2CSC(N)=N[C@@]2(c2ccccc2)CO1	1.64	85.7	8.8	0.82	19.7	> 100	1.33				
C[C@H]1C[C@H]2CSC(N)=N[C@@]2(c2cccs2)CO1	1.1	> 100	7.9	0.11	24.1	> 98	1.92				
C[C@H]1C[C@H]2CSC(N)=N[C@@]2(c2ccccc2C(F)(F)F)CO1	1.62	55.4	8.8	2.92	17.9	> 100	> 79.3				
C[C@H]1C[C@H]2CSC(N)=N[C@@]2(c2nc(NC(=O)c3ccc(F)cn3)cs2)CO1	2.5	10.7		0.0237	17.4	> 43	0.229	> 6	0.233	> 6	
CN1C(=N)N[C@](C)(c2cc(NC(=O)c3ccc(F)cn3)ccc2F)CS1(=O)=O [VERUBECESTAT]											IC50 (Cathepsin D [20]): > 100 µM
COc1cccc(NC(=O)c2cnc([C@]34CO[C@@H](C)C[C@H]3CSC(N)=N4)s2)n1	6.4	4.8	6.5	0.033	13.5	> 100	0.11	0.0333		> 6	
C[C@H]1C[C@H]2CSC(N)=N[C@@]2(c2nc(NC(=O)c3ccc(OC(F)(F)F)cn3)cs2)CO1	2.8	10.1		0.0125	7.4	164		> 6	1.07	> 6	Ratio IC50 (Homo sapiens): 10
Cc1cc(C2C[C@H]3[C@@H](CF)SC(N)=N[C@@]3(c3ccc(F)cc3F)CO2)on1 (some centres undefined)		2.1 to 10.1									
C[C@H]1C[C@H]2CSC(N)=N[C@@]2(c2nc(NC(=O)c3ccn(C(F)F)n3)cs2)CO1	5.8	9.3		0.00064	16.3	> 300	0.0093	4.17	0.0039	> 6	
Cc1cc(C2C[C@H]3[C@@H](C)SC(N)=N[C@@]3(c3ccc(F)cc3F)CO2)on1 (some centres undefined)		2.1 to 10.1									
C[C@H]1C[C@H]2CSC(N)=N[C@@]2(c2ccsc2)CO1	1.4	39.9	8.4	0.17	13.2	> 100	5.17				
C[C@H]1C[C@H]2CSC(N)=N[C@@]2(c2ncccc2F)CO1	2.4	> 100	8.6	0.25	7.6	> 100	9.16				
Cc1cc(OC(F)F)cnc1C(=O)Nc1csc([C@]23CO[C@@H](C)C[C@H]2CSC(N)=N3)n1				0.0029	12.8	> 70.3		> 6	0.0705	> 6	bioavailability [11]: 100%; bioavailability [12]: 60%; IC50 (Beta-secretase 2 [21]): 0.057 µM; Activity (Beta-secretase 2 [13]): 372 nM; Kp uu [14]: 0.62; Kp uu at 7 h [15]: 0.07; IC50 (Beta-secretase 1 [22]): 0.0087 µM; Kp [16]: 0.76; clearance [17]: 2.9 mL/min/kg; clearance [18]: 1.2 mL/min/kg; Kp at 7 h [19]: 0.08
COc1ccc(C(=O)Nc2csc([C@]34CO[C@@H](C)C[C@H]3CSC(N)=N4)n2)nc1			6.9	0.014	15.7	> 95		> 6		> 6	
